This note sets out measurements from ChEMBL document CHEMBL4382247, “A novel series of napabucasin derivatives as orally active inhibitors of signal transducer and activator of transcription 3 (STAT3)” (Eur J Med Chem, 2019).

Data set [1] concerns U-251. Description: Decrease in total STAT3 level in human U251 cells at 200 nM after 24 to 48 hrs by sandwich-ELISA. The class given is ADME, cell-based. As to conditions: u-251, 0.2 µM; call rule not given here. In a few lines:
(§1)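 Cells treated 24 or 48 h. Whole-cell lysates made in lysis buffer with protease inhibitor cocktail. Total STAT3 and p-STAT3 Y705 measured by sandwich ELISA. Three repeats; groups compared with control by paired t-test; means ± S.D.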
For orientation: An ELISA detects its analyte on a solid surface through an enzyme-linked reagent.

Data set [2] can be described thus: Hepatotoxicity in BALB/c mouse implanted with mouse CT26 cells assessed as effect on liver morphology by measuring edema at 50 mg/kg, po administered once daily by H and E staining based histopathological analysis. The class given is toxicity, organism-based. The conditions noted are these: in vivo. The essentials: (§2)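 CT-26 subcutaneous flank tumour model in male BALB/c mice, five per group, dosed orally at 50mg/kg daily in 5% NMP/95% PEG 400 versus vehicle. After treatment, heart, liver, spleen, lung and kidney collected, sectioned and stained with H&E for histological examination.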

Data set [3] is described as follows: Cardiotoxicity in BALB/c mouse implanted with mouse CT26 cells assessed as effect on heart morphology by measuring necrosis at 50 mg/kg, po administered once daily by H and E staining based histopathological analysis. The class given is toxicity, organism-based. The conditions noted are these: in vivo. In a few lines: as §2
Data set [4] can be described thus: Toxicity in BALB/c mouse implanted with mouse CT26 cells assessed as effect on lung morphology by measuring edema at 50 mg/kg, po administered once daily by H and E staining based histopathological analysis. As to conditions: in vivo. In kind it is organism-based. The essentials: as §2
Data set [5] in a line: Toxicity in BALB/c mouse implanted with mouse CT26 cells assessed as change in body weight at 50 mg/kg, po administered once daily. In kind it is organism-based. As to conditions: in vivo. The essentials: (§3)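 Mice bearing subcutaneous CT-26 tumours, five per group, given 50mg/kg orally each day in 5% NMP/PEG 400, with an equal-volume vehicle control group. Body weight and behaviour monitored over the treatment period.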

A short description of data set [6]: Cardiotoxicity in BALB/c mouse implanted with mouse CT26 cells assessed as effect on heart morphology by measuring cell inflammation at 50 mg/kg, po administered once daily by H and E staining based histopathological analysis. The class given is toxicity, organism-based. As to conditions: in vivo. The essentials:
as §2

For data set [7], the target named is Signal transducer and activator of transcription 3 (Homo sapiens, UniProt P40763). Briefly: Binding affinity to recombinant N-terminal His-tagged STAT3 (unknown origin) expressed in baculovirus infected Sf9 insect cells by SPR analysis. The essentials: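 STAT3 made by baculovirus: bacmid generated in Sf9, virus amplified in Sf9, protein expressed in High Five cells. Purified on Ni-NTA and by gel filtration (>90% pure). Amine-coupled to a CM5 chip. Compound run at 18.75–600 nM in 5% DMSO/PBS on Biacore X100. KD taken from equilibrium fit.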
Signal transducer and activator of transcription 3, sequence (P40763 whole entry): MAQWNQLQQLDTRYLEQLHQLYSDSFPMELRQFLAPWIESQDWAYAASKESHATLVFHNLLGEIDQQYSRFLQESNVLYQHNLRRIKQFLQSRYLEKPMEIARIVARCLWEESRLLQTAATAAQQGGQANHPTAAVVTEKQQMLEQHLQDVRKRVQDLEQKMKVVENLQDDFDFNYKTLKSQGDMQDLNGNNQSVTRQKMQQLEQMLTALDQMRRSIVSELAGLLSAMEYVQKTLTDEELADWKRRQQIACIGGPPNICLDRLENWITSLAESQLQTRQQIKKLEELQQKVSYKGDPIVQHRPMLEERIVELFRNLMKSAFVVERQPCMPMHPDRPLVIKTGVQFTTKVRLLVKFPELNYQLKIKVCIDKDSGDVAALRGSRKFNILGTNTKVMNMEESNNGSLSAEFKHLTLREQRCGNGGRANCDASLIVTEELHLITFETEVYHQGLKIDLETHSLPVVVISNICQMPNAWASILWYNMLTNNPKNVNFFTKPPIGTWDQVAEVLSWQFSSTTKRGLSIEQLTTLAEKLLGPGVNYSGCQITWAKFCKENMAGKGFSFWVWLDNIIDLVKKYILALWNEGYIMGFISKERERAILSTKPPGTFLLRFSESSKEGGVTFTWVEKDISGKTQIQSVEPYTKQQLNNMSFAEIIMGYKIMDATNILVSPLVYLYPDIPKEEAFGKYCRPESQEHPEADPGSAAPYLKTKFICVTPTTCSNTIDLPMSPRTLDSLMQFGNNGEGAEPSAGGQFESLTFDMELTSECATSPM
In general terms: In SPR one partner is held on a chip, and binding of the other changes the refractive index at the surface.

In data set [8] the test system is CT26. Briefly: Potency index, ratio of napabucasin IC50 to test compound IC50 for mouse CT26 cells. In kind it is functional.
Data set [9] deals with CT26. Briefly: Antitumor activity against mouse CT26 cells implanted in BALB/c mouse assessed as tumor growth inhibition at 50 mg/kg, po administered once daily measured every 3 days relative to control. The class given is functional. The conditions noted are these: 72 h, read-out: TGI. In a few lines:
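Male BALB/c mice, 6 weeks old, given 1 × 10^6 CT-26 cells subcutaneously in the right flank. At about 70 mm3 tumour volume, randomized into groups of five and dosed orally once daily with 50mg/kg or vehicle (5% NMP in PEG 400). Tumours measured by caliper every 3 days, V = ab^2/2. Tumours weighed at sacrifice. TGI computed from mean tumour weights. T/C computed as mean RTV (Vt/V0) treated over control.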

The nature of data set [10]: Toxicity in BALB/c mouse implanted with mouse CT26 cells assessed as effect on kidney morphology by measuring edema at 50 mg/kg, po administered once daily by H and E staining based histopathological analysis. As to conditions: in vivo. The class given is organism-based. In a few lines: as §2
The next data set deals with HepG2. Description: Decrease in total STAT3 level in human HepG2 cells at 400 nM after 24 to 48 hrs by sandwich-ELISA. In kind it is ADME, cell-based. The conditions noted are these: hepg2, 0.4 µM. The essentials: as §1
Data set [11] concerns U-251. Briefly: Antiproliferative activity against human U251 cells after 72 hrs by MTT assay. In kind it is functional, cell-based. As to conditions: U-251, 72 h. In a few lines: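 Cells seeded at 5 × 10^3 per well and cultured 24 h before compound addition at varied concentrations, then grown a further 72 h; 0.5% DMSO as solvent control. MTT (5mg/ml solution) added for 4 h, formazan dissolved in DMSO, absorbance read at 570nm. Each treatment in triplicate; Mean ± SD.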
On the technique in general: Tetrazolium assays rely on reduction of a dye to a coloured formazan, in cell work by metabolically active cells.

Data set [12] is described as follows: Toxicity in BALB/c mouse implanted with mouse CT26 cells assessed as behavioral alteration at 50 mg/kg, po administered once daily. The class given is organism-based. As to conditions: in vivo. The essentials:
as §3

pIC50, pKd: −log10 of the molar value.

For orientation: pKd means the negative decadic logarithm of the Kd, by convention in mol/L. The term pIC50 denotes −log10 of the IC50, conventionally taken in molar units. Regarding `O=C(NCCN1CCCCC1)c1cc2c(o1)C(=O)c1ccccc1C2=O`, the Activity entry in the data set on U-251 [1] is given as “Toxic”; in data set [2], “Non-Toxic”; in data set [3], “Non-Toxic”; in [4], “Non-Toxic”; in data set [5] it was “Non-Toxic”; in [6] it was “Non-Toxic”. Further, the figures for the Activity entry (in data set [10]; with HepG2; in data set [12]) were “Non-Toxic”, “Toxic” and “Non-Toxic”, respectively. Besides, the pKd in [7] is 6.96. The “Ratio IC50” value in the data set on CT26 [8] was more than 10. In addition, the inhibition in vivo at 50 mg/kg in the data set on CT26 [9] was 63%. Further, the pIC50 with U-251 [11] is 6.66.
